Series [1] is described as follows: Toxicity in Balb/c mouse xenografted with human A549 cells assessed as reduction in body weight at 10 mg/kg, po measured up to 8 days. Format: organism-based. Particulars: in vivo, 192 h. The gist of the method:
(§1)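 Male BALB/c-nu mice, 1 × 10^7 A549 cells implanted sc in the flank. Dosing began seven days after implantation: 10 mg/kg oral, daily for 17 days, 5 mice per group, with a vehicle control group. Tumour size measured daily by caliper, with body weight and clinical signs also recorded daily. TGI calculated from volume changes relative to starting volumes versus control.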
(A xenograft is tissue or cells of one species grown in another, often human tumour cells in immunodeficient mice.)

Series [2] in a line: Cytotoxicity against human NCI-H446 cells assessed as inhibition of cell growth at 0.5 uM after 48 hrs under normoxic condition by CCk-8 assay relative to control. Format: cell-based. The gist of the method:
(§2)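 RPMI-1640 with 10% fetal calf serum. Compounds dissolved in DMSO. Hypoxia produced chemically with cobalt(II) chloride; normoxic wells received no CoCl2. Viability read by CCK-8 (WST-8) at 450 nm, and inhibition ratio calculated against untreated control.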

Series [3] can be described thus: Cytotoxicity against human A549 cells assessed as inhibition of cell growth at 0.5 uM after 48 hrs under normoxic condition by CCk-8 assay relative to control. In kind it is cell-based. The gist of the method:
as §2

The subject of series [4] is NCI-H446. The experiment in a line: Antiproliferative activity against human NCI-H446 cells assessed as inhibition of cell growth at 0.5 uM after 48 hrs under hypoxic condition (200 uM CoCl2) by CCk-8 assay relative to control (reference value: 65.84%). Format: functional. The gist of the method: as §2
The subject of series [5] is A549. The experiment in a line: Downregulation of VEGF expression in human A549 cells at 5 uM after 24 hrs under hypoxic condition by q-PCR analysis relative to control. Format: functional.
The subject of series [6] is NCI-H446. The experiment in a line: Antiproliferative activity against human NCI-H446 cells assessed as hypoxic sensitive enhancement ratio in presence of CoCl2. Format: functional.
Series [7] is described as follows: Toxicity in Balb/c mouse assessed as effect on clinical signs at 100 mg/kg, po administered 5 times per week for 2 weeks. Format: organism-based. Particulars: in vivo, 336 h. The gist of the method:
(§3)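 Male BALB/c-nu mice dosed orally at 100 mg/kg, five times a week for two weeks with two days off each weekend. Clinical signs of toxicity and body weight monitored.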

Series [8] has as its system A549. Description: Antitumour activity against human A549 cells xenografted in Balb/c mouse assessed as tumour growth inhibition at 15 mg/kg, po administered daily and measured at day 18 relative to control. In kind it is functional. Particulars: 432 h, read-out: TGI. The gist of the method:
(§4)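 Male BALB/c-nu mice carrying sc flank A549 xenografts (1 × 10^7 cells). Dosing began 6–7 days post-inoculation, with oral 5, 15 or 50 mg/kg daily for 18 days and 3 mice per group. Tumours measured by caliper on days 4, 6, 8, 11, 13, 15 and 18. TGI derived from volume change from dosing start relative to untreated controls.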

Series [9] has as its system NCI-H446. Description: Antiproliferative activity against human NCI-H446 cells assessed as inhibition of cell growth at 0.5 uM in hypoxia condition (200 uM CoCl2) and under irradiation at 8 Gy for 24 hrs and measured after 24 hrs by CCK8 assay (reference value: 68.77%). Format: functional. (Formazan colour is commonly taken as a measure of viable cells.)
Series [10] has as its system A549. Description: Antitumour activity against human A549 cells xenografted in Balb/c mouse assessed as tumour growth inhibition at 10 mg/kg, po administered daily and mesured at day 17 relative to control. Particulars: 408 h, read-out: TGI. Format: functional. The gist of the method:
as §1

Series [11] relates to A549. The experiment in a line: Antiproliferative activity against human A549 cells assessed as hypoxic sensitive enhancement ratio in presence of CoCl2. Format: functional.
Series [12] addresses Vascular endothelial growth factor receptor 2 (Homo sapiens, UniProt P35968). The experiment in a line: Inhibition of N-terminal GST-tagged human VEGFR2 cytoplasmic domain (790 to 1356 residues) expressed in baculovirus expression system using FAM-22 peptide as substrate incubated for 10 mins followed by substrate addition by caliper method. The gist of the method:
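Compounds (DMSO stocks 40 μM–0.2 nM, ten levels) tested in duplicate. Enzyme preincubated with compound 10 min at room temperature, then FAM-P22 peptide/ATP added and incubated at 28 °C. Stopped with EDTA-containing buffer. IC50 obtained by four-parameter Hill fit; staurosporine as reference.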

In series [13] the test system is A549. Description: Antitumour activity against human A549 cells xenografted in Balb/c mouse assessed as tumour growth inhibition at 5 mg/kg, po administered daily and measured at day 18 relative to control. Format: functional. Particulars: 432 h, read-out: TGI. The gist of the method:
as §4

A short description of series [14]: Toxicity in Balb/c mouse assessed as weight loss at 100 mg/kg, po administered 5 times per week for 2 weeks. In kind it is organism-based. The note with it: in vivo, 336 h. The gist of the method:
as §3

Series [15] in a line: Toxicity in po dosed Balb/c mouse assessed as maximum tolerated dose administered 5 times per week for 2 weeks. Particulars: in vivo. In kind it is organism-based.
The subject of series [16] is A549. Description: Antitumour activity against human A549 cells xenografted in po dosed Balb/c mouse assessed as tumour growth inhibition administered daily for 18 days and […]. Format: functional, organism-based.
The nature of series [17]: Toxicity in Balb/c mouse xenografted with human A549 cells assessed as effect on weight loss at 10 mg/kg, po measured up to 17 days. In kind it is organism-based. The note with it: in vivo, 408 h. The gist of the method: as §1
The subject of series [18] is A549. Description: Antiproliferative activity against human A549 cells assessed as inhibition of cell growth at 0.5 uM in hypoxia condition (200 uM CoCl2) and under irradiation at 8 Gy for 24 hrs and measured after 24 hrs by CCK8 assay (reference value: 64.135%). Format: functional.
The test system of series [19] is A549. The experiment in a line: Antiproliferative activity against human A549 cells assessed as hypoxic sensitive enhancement ratio in presence of Cocl2 under irradiation. In kind it is functional.
Series [20] has as its system A549. The experiment in a line: Antitumour activity against human A549 cells xenografted in Balb/c mouse assessed as increase in tumour volume at 10 mg/kg, po administered daily and mesured after 7 days. In kind it is functional, organism-based. The gist of the method:
as §1

For series [21], the system named is NCI-H446. The experiment in a line: Antiproliferative activity against human NCI-H446 cells assessed as hypoxic sensitive enhancement ratio in presence of Cocl2 under irradiation. Format: functional.
For series [22], the system named is A549. The experiment in a line: Downregulation of VEGF expression in human A549 cells at 5 uM after 24 hrs under normoxic condition by q-PCR analysis relative to control. Format: cell-based. Particulars: a549, 24 h.
In series [23] the target is Epidermal growth factor receptor (Homo sapiens, UniProt P00533). Description: Inhibition of N-terminal GST-tagged human EGFR cytoplasmic domain (669 to 1210 residues) expressed in baculovirus expression system using FAM-22 peptide as substrate incubated for 10 mins followed by substrate addition by caliper method.
Chain of Epidermal growth factor receptor (P00533 whole entry, the tested form may be a part): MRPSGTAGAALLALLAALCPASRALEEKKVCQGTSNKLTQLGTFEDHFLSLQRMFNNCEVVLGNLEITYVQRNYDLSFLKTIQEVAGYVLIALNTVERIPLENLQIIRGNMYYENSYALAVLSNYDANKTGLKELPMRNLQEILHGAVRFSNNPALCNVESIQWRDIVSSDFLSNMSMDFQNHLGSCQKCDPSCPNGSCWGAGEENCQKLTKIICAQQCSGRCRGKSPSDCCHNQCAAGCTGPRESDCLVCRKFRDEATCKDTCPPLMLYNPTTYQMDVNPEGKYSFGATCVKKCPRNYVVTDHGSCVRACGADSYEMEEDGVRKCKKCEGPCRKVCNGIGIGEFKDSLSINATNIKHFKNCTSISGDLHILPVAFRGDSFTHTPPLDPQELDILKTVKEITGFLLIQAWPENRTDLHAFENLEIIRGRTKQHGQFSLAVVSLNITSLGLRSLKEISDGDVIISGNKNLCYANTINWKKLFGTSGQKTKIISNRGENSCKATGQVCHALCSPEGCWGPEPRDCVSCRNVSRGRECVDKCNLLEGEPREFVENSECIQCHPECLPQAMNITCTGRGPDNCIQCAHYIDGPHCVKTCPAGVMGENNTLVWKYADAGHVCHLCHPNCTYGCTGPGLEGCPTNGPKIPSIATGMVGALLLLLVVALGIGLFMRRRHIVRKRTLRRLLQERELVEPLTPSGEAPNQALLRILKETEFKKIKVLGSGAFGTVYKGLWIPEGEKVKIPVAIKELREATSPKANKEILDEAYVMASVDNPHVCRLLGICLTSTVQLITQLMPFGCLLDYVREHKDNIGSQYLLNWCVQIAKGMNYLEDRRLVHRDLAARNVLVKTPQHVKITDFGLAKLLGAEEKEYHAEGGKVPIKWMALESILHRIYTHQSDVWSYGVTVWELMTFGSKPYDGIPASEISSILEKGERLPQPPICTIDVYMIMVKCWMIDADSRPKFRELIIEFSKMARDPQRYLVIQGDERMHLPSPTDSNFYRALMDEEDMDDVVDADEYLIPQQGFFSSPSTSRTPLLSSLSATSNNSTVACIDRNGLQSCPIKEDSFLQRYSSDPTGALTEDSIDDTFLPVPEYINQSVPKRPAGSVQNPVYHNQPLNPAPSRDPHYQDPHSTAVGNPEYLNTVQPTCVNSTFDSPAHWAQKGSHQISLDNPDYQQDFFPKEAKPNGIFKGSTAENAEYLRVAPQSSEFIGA
Series [24] relates to A549. Description: Antiproliferative activity against human A549 cells assessed as inhibition of cell growth at 0.5 uM after 48 hrs under hypoxic condition (200 uM CoCl2) by CCk-8 assay relative to control (reference value: 59.94%). Format: functional. The gist of the method: as §2
Series [25] relates to A549. Description: Antitumour activity against human A549 cells xenografted in Balb/c mouse assessed as tumour growth inhibition at 50 mg/kg, po administered daily and measured at day 18 relative to control. Format: functional. The note with it: 432 h, read-out: TGI. The gist of the method: as §4

The source made the active and inactive calls. The rule behind the calls is not given here.

Chain of Vascular endothelial growth factor receptor 2 (P35968 whole entry, the tested form may be a part): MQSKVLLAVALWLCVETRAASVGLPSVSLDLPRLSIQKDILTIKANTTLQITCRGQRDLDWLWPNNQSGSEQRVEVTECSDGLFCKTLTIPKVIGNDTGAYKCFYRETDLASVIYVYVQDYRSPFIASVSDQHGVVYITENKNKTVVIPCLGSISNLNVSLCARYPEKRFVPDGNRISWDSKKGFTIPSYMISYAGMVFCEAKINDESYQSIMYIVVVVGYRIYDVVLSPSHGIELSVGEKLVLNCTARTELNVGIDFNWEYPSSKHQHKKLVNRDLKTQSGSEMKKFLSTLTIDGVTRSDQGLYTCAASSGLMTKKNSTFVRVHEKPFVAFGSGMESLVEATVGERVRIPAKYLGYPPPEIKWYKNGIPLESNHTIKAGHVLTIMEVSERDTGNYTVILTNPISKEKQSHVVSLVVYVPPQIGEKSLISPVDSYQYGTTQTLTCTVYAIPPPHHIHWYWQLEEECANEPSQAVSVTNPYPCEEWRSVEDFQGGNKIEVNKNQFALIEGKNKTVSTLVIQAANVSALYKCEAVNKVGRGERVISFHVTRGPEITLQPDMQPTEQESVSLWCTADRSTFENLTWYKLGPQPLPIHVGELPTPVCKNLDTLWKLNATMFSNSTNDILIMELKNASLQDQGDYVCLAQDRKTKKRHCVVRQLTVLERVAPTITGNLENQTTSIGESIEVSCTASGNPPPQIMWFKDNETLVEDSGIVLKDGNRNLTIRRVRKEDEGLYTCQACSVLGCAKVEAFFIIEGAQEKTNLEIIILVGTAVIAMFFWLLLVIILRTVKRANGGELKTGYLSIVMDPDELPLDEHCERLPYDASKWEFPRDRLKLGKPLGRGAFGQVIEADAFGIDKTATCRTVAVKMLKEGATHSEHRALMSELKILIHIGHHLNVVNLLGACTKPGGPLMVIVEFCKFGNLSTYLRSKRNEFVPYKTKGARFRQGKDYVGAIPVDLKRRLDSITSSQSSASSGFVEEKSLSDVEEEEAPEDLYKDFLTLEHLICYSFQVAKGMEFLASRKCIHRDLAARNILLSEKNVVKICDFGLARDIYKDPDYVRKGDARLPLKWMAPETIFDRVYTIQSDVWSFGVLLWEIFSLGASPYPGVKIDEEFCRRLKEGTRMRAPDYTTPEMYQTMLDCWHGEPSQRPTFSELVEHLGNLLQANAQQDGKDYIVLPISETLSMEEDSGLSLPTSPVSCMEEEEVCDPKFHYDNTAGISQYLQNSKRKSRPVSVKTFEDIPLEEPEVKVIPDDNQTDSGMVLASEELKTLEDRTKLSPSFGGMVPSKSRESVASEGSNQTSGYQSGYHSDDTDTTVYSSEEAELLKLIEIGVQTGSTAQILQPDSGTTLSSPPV

As for `COc1cc2c(Nc3ccc(Br)cc3F)ncnc2cc1OCC1CCN(C)CC1` [VANDETANIB], the Activity entry in [1] was “Toxic”. Moreover, the figures for the inhibition at 48 h, 0.5 µM in series [2] and in series [3] were 25.6% and 21.1%, respectively.
As for `COc1cc2c(Nc3ccc(Br)cc3F)ncnc2cc1OCCOCCNC(=O)Cn1cnc([N+](=O)[O-])n1`, the “inhibition (INH)” value was 84.37% in the series with NCI-H446 [4], 88.66% in the series on NCI-H446 [9], 86.41% in the series with A549 [18] and 75.86% with A549 [24]. Moreover, the results for the “fold change (FC)” value with A549 [5] and in the series with A549 [22] were 0.0011 and 0.1571, respectively. Besides, the Ratio was found to be 1.17 in the series with NCI-H446 [6], 1.32 with A549 [11], 0.96 in the series on A549 [19] and 0.93 in the series with NCI-H446 [21]. In addition, the Activity result in [7], in series [14] and in series [17] was “Non-Toxic” throughout. For the same compound, the inhibition in vivo at 15 mg/kg in the series on A549 [8] is 68.3%. The inhibition in vivo at 10 mg/kg in the series with A549 [10] came to 63.9%. In addition, the results for the IC50 in series [12] and in [23] were 36.8 nM and 5.9 nM, respectively. Moreover, the inhibition in vivo at 5 mg/kg with A549 [13] worked out at 31.2%. The inhibition (as a rule, the drop in the measured response relative to a control, in per cent) at 48 h, 0.5 µM was 18.9% in [2] and 6.75% in series [3]. For the same compound, in [15], the MTD (as a rule, the highest dose tested that stayed within the study's limit of toxicity) at 336 h stood at 100 mg/kg. The inhibition result in the series with A549 [16] was “Dose-dependent effect”. The outcome in the series with A549 [20] was Active. Besides, the inhibition in vivo at 50 mg/kg in the series on A549 [25] is 80.5%.

The record behind these values is ChEMBL document CHEMBL4359867, “Design, synthesis and biological evaluation of novel 4-anilinoquinazoline derivatives as hypoxia-selective EGFR and VEGFR-2 dual inhibitors” (Eur J Med Chem, 2019).
